As a reminder, the IC50 is the midpoint of a concentration-inhibition curve. A low value points to higher potency.

Active and inactive are the calls of the source. The calls are words filed in the database; no cut-off is given here.

In ChEMBL document CHEMBL1154569, “Scalarane and homoscalarane compounds from the nudibranchs Glossodoris sedna and Glossodoris dalli: chemical and biological properties” (J Nat Prod, 2000) one finds Activity and IC50 data, which are given here for six compounds.

Experiment [1] can be described thus: Inhibition of cytosolic PLA2. Put shortly:
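Measured in RBL-2H3 cells stimulated with ionomycin.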

Experiment [2] relates to Gambusia affinis. The experiment is described as follows: Ichthyotoxicity against Gambusia affinis at 0.1 ppm.

As to `CC(=O)O[C@H]1C[C@@H]2[C@@]3(C)CCCC(C)(C)[C@@H]3CC[C@@]2(C)[C@@H]2CC=C3CO[C@@H](O)[C@@H]3[C@@]12C`, the result in experiment [1] and in experiment [2] was inactive.
Take `CC(=O)O[C@@H]1C[C@@H]2[C@@]3(C)CCCC(C)(C)[C@@H]3CC[C@@]2(C)[C@@H]2CC=C3CO[C@@H](O)[C@@H]3[C@@]12C`: the result in experiment [1] and in experiment [2] was inactive.
Regarding `CC(=O)OC[C@]12CCCC(C)(C)[C@@H]1CC[C@]1(C)[C@@H]2C[C@@H](O)[C@]2(C)[C@@H](C=O)C(C(C)=O)=CC[C@@H]12`, inhibition in experiment [1] was half-maximal at 18 µM (IC50).
In experiment [1], `CC(=O)O[C@H]1C[C@@H]2[C@@]3(C)CCCC(C)(C)[C@@H]3CC[C@@]2(C)[C@@H]2CC=C(C=O)[C@H](C=O)[C@@]12C` [SCALARADIAL] registered an IC50 of 0.6 µM. In addition, the outcome in experiment [2] was Active.
In the case of `CC(=O)OC[C@]12CCCC(C)(C)[C@@H]1CC[C@]1(C)[C@@H]2C[C@@H](O)[C@]2(C)[C@@H]3C(=CC[C@@H]12)[C@H](C)O[C@H]3O`, the outcome in experiment [1] and in experiment [2] was inactive.
In the case of `C[C@@H]1O[C@@H](O)[C@H]2C1=CC[C@H]1[C@]3(C)CC[C@H]4C(C)(C)CCC[C@]4(C)[C@H]3C[C@@H](O)[C@]21C`, the result in experiment [1] and in experiment [2] was inactive.
